# In article PMC9200148 (The Journal of Infectious Diseases, 2020):
# “And” between values parts separate entries of the source, which are not always exact repeats. Identical values can stand only once.
# How the values were obtained:
# RSV-A Memphis 37b [1] = test: RSV challenge study: viral load in nasal wash by RT-qPCR; format: in vivo, human; conditions: for AUC VL from baseline through day 12 / Reduction in AUC VL vs placebo: 5 mg BID nebulized; for AUC VL from baseline through day 12 / Peak VL / Time to nondetectability (or <1 log) of RSV RNA / VL at 2.5 d (peak at placebo) after first dose / VL slope: baseline to 24 h after first dose / VL slope: baseline to 48 h after first dose: LS mean (SD)
# Method in brief: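 Nasal washes collected twice daily were assayed for RSV RNA by RT-qPCR (Simplexa) and expressed as log10 PFUe/mL. ITT-I was defined as PCR-positive just before dosing, or positive on at least two later occasions. Nebulized 5 mg or placebo was given every 12 h for 5 days, starting about 12 h after detection or on day 6. Viral load AUC, peak and time to nondetectability were analysed by a mixed-effects model and t test.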
# RSV-A Memphis 37b [2] = test: RSV challenge study: symptom score and mucous weight; format: in vivo, human; conditions: for AUC of mucous weight from baseline through day 12 / AUC of symptom score from baseline through day 12: LS mean (SD)
# Method in brief: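 Volunteers with low serum neutralizing titres were challenged with RSV-A Memphis 37b. Dosing with 5 mg or placebo by nebulizer every 12 h for 5 days began about 12 h after RT-qPCR detection or on the morning of day 6, whichever came first. Symptoms were self-recorded in diaries three times daily, and mucus was weighed daily from used facial tissues. AUCs were computed and group means compared by t test in the ITT-I population.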
# [3] = RSV challenge study: safety; format: in vivo, human
# Method in brief: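 This was a randomized, single-blind, placebo-controlled study in healthy adults inoculated intranasally on day 0 and held in quarantine for 15 days. They received 5 mg or placebo by nebulizer and facemask every 12 h for 5 days. The ITT population comprised those inoculated who received at least one dose. Adverse events (counted as subjects reporting them), laboratory values, vital signs, ECG and spirometry were recorded through day 28 (±3 days).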
# [4] = Plasma pharmacokinetics after repeated nebulized dosing; format: in vivo, human
# Method in brief: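 Healthy adults aged 18–55 received 5 mg nebulized by facemask every 12 h for 5 days (10 doses), with the first dose either in the morning (schedule A) or the evening (schedule B). Serial plasma samples were assayed by LC–MS/MS after liquid–liquid extraction, using a D4-labelled internal standard (LLOQ 0.1 ng/mL; range 0.1–100 ng/mL). Tmax was timed from the end of inhalation, and values are geometric means of both schedules.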
# RSV = conditions: cited from earlier work
structure (smiles),measurement,setting,value
"Cc1cnc(N2CC3(CCOCC3)C2)c(C(=O)Nc2ccc(C(=O)N3CCc4cc(C(=O)Nc5c(C)cccc5F)sc4-c4ccccc43)cc2)c1 [PC786, N-(2-fluoro-6-methylphenyl)-6-(4-(5-methyl-2-(7-oxa-2-azaspiro [3.5]nonan-2-yl)nicotinamido)benzoyl)-5,6-dihydro-4H-benzo[b]thieno[2,3-d]azepine-2-carboxamide]",AUC VL from baseline through day 12,RSV-A Memphis 37b [1]; ITT-I (n = 22),274.1 log10 PFUe/mL × h and 274.1 (234.42) log10 PFUe/mL × h
same,Reduction in AUC VL vs placebo,RSV-A Memphis 37b [1]; ITT-I,32.57%
same,Peak VL,RSV-A Memphis 37b [1]; ITT-I,3.4 (1.76) log10 PFUe/mL
same,Time to nondetectability (or <1 log) of RSV RNA,RSV-A Memphis 37b [1]; ITT-I,4.6 (3.75) d
same,VL at 2.5 d (peak at placebo) after first dose,RSV-A Memphis 37b [1]; ITT-I,2.0 (1.82) log10 PFUe/mL
same,VL slope: baseline to 24 h after first dose,RSV-A Memphis 37b [1]; ITT-I,0.8 (1.89) log10 PFUe/mL/24 h
same,VL slope: baseline to 48 h after first dose,RSV-A Memphis 37b [1]; ITT-I,0.6 (1.52) log10 PFUe/mL/48 h
same,AUC VL from baseline through day 12,"RSV-A Memphis 37b [1]; ITT-IS (n = 19, post hoc)",325.8 (199.19) log10 PFUe/mL × h
same,Reduction in AUC VL vs placebo,RSV-A Memphis 37b [1]; ITT-IS,34% and 34.25%
same,Peak VL,RSV-A Memphis 37b [1]; ITT-IS,3.7 (1.30) log10 PFUe/mL
same,Time to nondetectability (or <1 log) of RSV RNA,RSV-A Memphis 37b [1]; ITT-IS,4.9 (4.13) d
same,VL at 2.5 d (peak at placebo) after first dose,RSV-A Memphis 37b [1]; ITT-IS,2.3 (1.66) log10 PFUe/mL
same,VL slope: baseline to 24 h after first dose,RSV-A Memphis 37b [1]; ITT-IS,0.7 (1.50) log10 PFUe/mL/24 h
same,VL slope: baseline to 48 h after first dose,RSV-A Memphis 37b [1]; ITT-IS,0.6 (1.45) log10 PFUe/mL/48 h
same,AUC of mucous weight from baseline through day 12,RSV-A Memphis 37b [2]; ITT-I,11.8 (22.99) g × No. of days
same,AUC of symptom score from baseline through day 12,RSV-A Memphis 37b [2]; ITT-I,192.3 (244.97) score × h
same,Mean AUC of mucous weight lower than placebo,"RSV-A Memphis 37b [2]; ITT-I, P = .1095",38%
same,AUC of total symptom score lower than placebo,"RSV-A Memphis 37b [2]; ITT-I, not statistically significant",29%
same,AUC of mucous weight from baseline through day 12,RSV-A Memphis 37b [2]; ITT-IS,12.7 (24.69) g × No. of days
same,AUC of symptom score from baseline through day 12,RSV-A Memphis 37b [2]; ITT-IS,221.2 (252.05) score × h
same,Reduction of mean AUC of mucous weight vs placebo,"RSV-A Memphis 37b [2]; ITT-IS, P = .0126",46%
same,"Conjunctivitis attributed to study drug, subjects","[3]; ITT (n = 28), 5 mg BID",0 No. (%)
same,"FEV1 decreased attributed to study drug, subjects","[3]; ITT (n = 28), 5 mg BID",0 No. (%)
same,"Headache attributed to study drug, events","[3]; ITT (n = 28), 5 mg BID",1 No. of Events
same,"Headache attributed to study drug, subjects","[3]; ITT (n = 28), 5 mg BID",1 (3.6) No. (%)
same,No. of subjects with AEs attributed to study drug,"[3]; ITT (n = 28), 5 mg BID",1 (3.6) No. (%)
same,"Photophobia attributed to study drug, subjects","[3]; ITT (n = 28), 5 mg BID",0 No. (%)
same,No. of subjects with AEs (TEAEs),"[3]; ITT (n = 28), 5 mg BID, first dose to day 28",12 No. (%) and 12 (42.9) No. (%)
same,"Serious adverse events, deaths, other significant AEs",[3]; nebulized 5 mg BID for 5 days,no serious adverse events
same,Tolerability,"[3]; nebulized 5 mg BID for 5 days, healthy subjects inoculated with RSV",well tolerated
same,Time at which steady state was reached,[4]; 5 mg BID,≤ 4 days
same,AUC,"[4]; human, inhaled, 5 mg",11.7 ng·h/mL
same,Cmax,"[4]; human, inhaled, 5 mg, Mean plasma Cmax, 5 mg BID nebulized",1.5 ng/mL
same,half-life,"[4]; human, inhaled, 5 mg, t½, apparent terminal half-life, geometric mean (CV%)",12.1 h
same,Tmax,"[4]; repeated 5 mg BID, median (range), after end of inhalation",0.542 (0.383–2.08) h
CS(=O)(=O)CCCn1c(Cn2c(=O)n(CC(F)(F)F)c3ccncc32)cc2cc(Cl)ccc21 [JNJ-53718678],AUC reduction of viral load in RSV challenge study,RSV,41%–53%
